Usually half-life stands for the time needed for the level to fall by half in the phase considered. As a reminder, the IC50 is the point on the concentration scale where inhibition reaches its midpoint. One may read the logD as the decadic logarithm of the distribution of all forms, ionised or not, between an organic phase and buffer at a given pH. A low value points to a more hydrophilic compound.

Here are results for one compound from ChEMBL document CHEMBL4393663, “Targeting gliomas with triazene-based hybrids: Structure-activity relationship, mechanistic study and stability” (Eur J Med Chem, 2019).

The target in series [1] is T1, Histone deacetylase (Homo sapiens) (UniProt Q13547+O15379+Q9UBN7+Q92769+Q9UQL6+Q8WUI4+Q9BY41+Q96DB2+P56524+Q9UKV0+Q969S8). Kind of series: Inhibition of HDAC in human HeLa nuclear extract assessed as enzyme residual activity at 100 uM using Boc-Lys(acetyl)-AMC as substrate and measured after 15 mins by fluorescence assay relative to control. Format: cell-free. In outline: (§1)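 Fluorometric HDAC activity kit with HeLa nuclear extract as enzyme source; compounds from 20 mM DMSO stock, tested in duplicate. Deacetylated substrate treated with lysine developer; fluorescence read after 15 min at ex 360/em 460 nm.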

The nature of series [2]: Stability in 80% human plasma assessed as half life by HPLC analysis. Format: ADME, cell-free. In outline:
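Plasma pooled from 13 donors (heparin), stored at −18 °C, thawed slowly, diluted to 80% v/v with 10 mM PBS pH 7.4 at 37 °C; compound added from 10 mM acetonitrile stock; aliquots taken over time, centrifuged 12000 rpm 10 min, supernatant analyzed by HPLC for half-life; duplicate or triplicate runs.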

Series [3] deals with T1, Histone deacetylase (Homo sapiens). As to the kind of experiment: Inhibition of HDAC in human HeLa nuclear extract assessed as enzyme residual activity at 25 uM using Boc-Lys(acetyl)-AMC as substrate and measured after 15 mins by fluorescence assay relative to control. Format: cell-free. In outline:
as §1

A short description of series [4]: Induction of alkylation in 5'-GGGAGA-3' single stranded DNA (unknown origin) at ssDNA to compound concentration ratio of 1:3 to 1:250M incubated for 7 days by ESI-MS analysis. In outline:
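Single-stranded oligonucleotide incubated with the compound in 10 mM ammonium bicarbonate buffer, pH 8.3, at 37 °C. Aliquots were taken at intervals and extracted three times with ethyl acetate, then centrifuged. The aqueous phase was analysed by flow-injection ESI(−) HRMS in 50:50 water/acetonitrile with 0.1% formic acid. Run in triplicate.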

The nature of series [5]: Stability of the compound in PBS buffer at pH 7.4 assessed as half life by HPLC analysis. Format: physicochemical.
In series [6] the test system is GL261. Kind of series: Cytotoxicity against mouse GL261 cells assessed as reduction in cell viability incubated for 48 hrs by MTS assay. Format: functional, cell-based. As to conditions: GL261, 48 h.
Series [7] relates to GL261. As to the kind of experiment: Induction of apoptosis in mouse GL261 cells assessed as reduction in cell viability at 10 uM incubated for 48 hrs by annexinV-PE/7-AAD staining based flow cytometric analysis. Format: functional. In outline: (§2)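 GL261 cells exposed 48 h; trypsinized adherent cells combined with medium cells, pelleted, resuspended in PBS/1% BSA, stained with annexin V-PE/7-AAD; flow cytometry gating viable (both negative), early apoptotic (annexin+/7-AAD−), late apoptotic/dead (both positive); two readings per sample; three independent experiments in duplicate.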
A general note: In flow cytometry, cells or beads pass a laser one at a time.

Series [8] has as its system GL261. As to the kind of experiment: Induction of apoptosis in mouse GL261 cells assessed as increase in early apoptotic cells at 10 uM incubated for 48 hrs by annexinV-PE/7-AAD staining based flow cytometric analysis. Format: functional, cell-based. In outline: as §2
Series [9] has as its system SH-SY5Y. As to the kind of experiment: Induction of apoptosis in human SH-SY5Y cells assessed as increase in early apoptotic cells at 10 uM incubated for 48 hrs by annexinV-PE/7-AAD staining based flow cytometric analysis. Format: functional, cell-based. In outline:
(§3)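 SH-SY5Y cells grown on poly-D-lysine/laminin, differentiated 7 days with 10 µM retinoic acid, then exposed 48 h. Adherent plus floating cells pooled, resuspended in PBS/1% BSA, stained annexin V-PE/7-AAD and counted by flow cytometry into viable, early apoptotic, late apoptotic/necrotic; two readings per sample; three independent experiments in duplicate.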

Series [10] relates to SH-SY5Y. Kind of series: Induction of apoptosis in human SH-SY5Y cells assessed as reduction in cell viability at 10 uM incubated for 48 hrs by annexinV-PE/7-AAD staining based flow cytometric analysis. It is filed as functional. In outline:
as §3

Series [11] relates to SH-SY5Y. Kind of series: Induction of apoptosis in human SH-SY5Y cells assessed as increase in late necrotic cells at 10 uM incubated for 48 hrs by annexinV-PE/7-AAD staining based flow cytometric analysis. It is filed as functional, cell-based. In outline:
as §3

Series [12] deals with GL261. Kind of series: Induction of morphological changes in mouse GL261 cells assessed as increase in cell circularity at 10 uM incubated for 48 hrs by Hoechst 33258 staining based fluorescence microscopic analysis. Format: functional. In outline: (§4)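 After 48 h exposure, GL261 cells on coverslips fixed in 4% paraformaldehyde, permeabilized (0.1% Triton X-100), blocked 30 min, stained with Alexa Fluor-594 phalloidin and Hoechst 33258; ten random fields at 630×; circularity (4π·area/perimeter²) and aspect ratio traced manually on ≥120 cells per condition; three independent experiments.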

Series [13] concerns GL261. As to the kind of experiment: Induction of morphological changes in mouse GL261 cells assessed as decrease in cell aspect ratio at 10 uM incubated for 48 hrs by Hoechst 33258 staining based fluorescence microscopic analysis. It is filed as functional. In outline:
as §4

For series [14], the system named is GL261. Kind of series: Antiinvasive activity in mouse GL261 cells assessed as reduction in cell migration at 10 uM preincubated for 48 hrs and measured after 6 hrs by giemsa staining based Boyden chamber assay. It is filed as functional.
Series [15] addresses T1, Histone deacetylase (Homo sapiens). As to the kind of experiment: Inhibition of HDAC in human HeLa nuclear extract assessed as enzyme residual activity at 6.25 uM using Boc-Lys(acetyl)-AMC as substrate and measured after 15 mins by fluorescence assay relative to control. It is filed as cell-free. In outline: as §1
Series [16] in a line: Stability of compound in PBS buffer at pH 7.4 at 10^-5 M measured 5 min for 60 mins in presence of N-acetylcysteine by UV-Vis spectrophotometric analysis. It is filed as physicochemical. Conditions: pH 7.4, 1 h, 10 µM.
Series [17] is described as follows: Stability of the compound in PBS buffer at pH 7.4 at 10^-5 M measured 5 min for 60 mins in presence of glutathione by UV-Vis spectrophotometric analysis. It is filed as physicochemical. As to conditions: pH 7.4, 1 h, 10 µM.
Series [18] is described as follows: Octanol-phosphate buffered saline distribution coefficient, log D of compound at pH 7.4 at 1 mg shake for 30 mins and measured after 48 hrs by HPLC analysis. It is filed as physicochemical.

The source made the active and inactive calls.

Turning to `CCCC(CCC)C(=O)N(C)/N=N/c1ccc(C#N)cc1`, the values for the Activity in series [1], in [3] and in series [15] were 94.6%, 98% and 99.1%, respectively. The half-life in series [2] and in series [5] was more than 40 h in each case. Besides, the result in series [4] was inactive. Besides, in series [6], the IC50 was more than 100 µM. Moreover, the outcome in series [7], in series [8], in [9], in series [10], in series [11] and in series [12] was Active. Further, the result in series [13] and in series [14] was Active. For the same compound, the Stability entry in series [16] and in series [17] was “Stable” each time. The pH-dependent lipophilicity (logD) at 30 min in [18] came out at 4.84.
